Data: paper PMC11956031 (RSC Medicinal Chemistry, 2025)

Experiments:
[1] = test system: 2008 (ovarian) cancer cells; test: MTT cytotoxicity, 2008 cells, 72 h; format: cell-based, human; settings: read-out: IC50 2008, 72 h incubation
Procedure, shortened: (§1)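 Cells kept in log phase at 37 °C, 5% CO2, 10% FCS, 2 mM L-glutamine; RPMI-1640 for HCT-15, PSN-1, NTERA-2, 2008 and C13*; DMEM for MDA-MB-231 and HEK293; F-12 HAM's for CHO. C13* selected from 2008 with low-dose cisplatin. 72 h exposure, 0.5% final DMSO. IC50 at 570 nm vs untreated by 4-PL. RF = C13*/2008 IC50; panel average of IC50s.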

[2] = test system: NTERA-2 cancer cell spheroids; test: 3D spheroids APH assay, NTERA-2; format: cell-based, human; settings: read-out: IC50 3D spheroids NTERA-2, 72 h incubation
Procedure, shortened: (§2)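 2.5 × 10^3 2008 or NTERA-2 cells per well grown as spheroids in phenol red-free F-12 HAM's with 10% FCS and 20% methyl cellulose stock. Treated 72 h; DMSO stocks, 0.5% final DMSO; cisplatin from 0.9% NaCl. Viability by modified acid phosphatase assay. IC50 from 405 nm absorbance vs untreated, 4-PL fit.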

[3] = test system: C13* cancer cells (ovarian, resistant to cisplatin); test: MTT cytotoxicity, cisplatin-resistant C13* cells, 72 h; format: cell-based, human
Procedure, shortened: as §1

[4] = test system: 2008 cancer cell spheroids; test: 3D spheroids APH assay, 2008; format: cell-based, human; settings: read-out: IC50 3D spheroids 2008, 72 h incubation
Procedure, shortened: as §2

[5] = test system: PSN-1 (pancreatic) cancer cells; test: MTT cytotoxicity, PSN-1 cells, 72 h; format: cell-based, human; settings: read-out: IC50 PSN-1, 72 h incubation
Procedure, shortened: as §1

[6] = test system: Chinese hamster ovary (CHO) cells; test: MTT cytotoxicity, non-tumor CHO cells; format: cell-based; settings: read-out: IC50 CHO, 72 h incubation
Procedure, shortened: as §1

[7] = test system: MDA-MB-231 (breast) cancer cells; test: MTT cytotoxicity, MDA-MB-231 cells, 72 h; format: cell-based, human; settings: read-out: IC50 MDA-MB-231, 72 h incubation
Procedure, shortened: as §1

[8] = test system: human embryonic kidney (HEK-293) cells; test: MTT cytotoxicity, non-tumor HEK-293 cells; format: cell-based; settings: read-out: IC50 HEK-293, 72 h incubation
Procedure, shortened: as §1

[9] = test system: NTERA-2 (embryonal) cancer cells; test: MTT cytotoxicity, NTERA-2 cells, 72 h; format: cell-based, human; settings: read-out: IC50 NTERA-2, 72 h incubation
Procedure, shortened: as §1

[10] = test system: HCT-15 (colorectal) cancer cells; test: MTT cytotoxicity, HCT-15 cells, 72 h; format: cell-based, human; settings: read-out: IC50 HCT-15, 72 h incubation
Procedure, shortened: as §1

In the case of `N.N.[Cl][Pt][Cl]` [Cisplatin, cisplatin], the IC50 [1] is reported as 2 ± 1 µM, the IC50 [2] is reported as 50 ± 5 µM and the “resistance factor (RF)” value ([3]; in brackets, ratio IC50 resistant C13* / sensitive 2008 cells) is reported as 11.7. The IC50 ([3]; read-out: IC50 C13*, 72 h incubation, MTT, cisplatin-resistant cells) was 25 ± 2 µM, the IC50 [4] was 13.9 ± 0.8 µM and the IC50 [5] was 12 ± 3 µM. The IC50 [6] was 29 ± 3 µM, the IC50 [7] was 22 ± 4 µM and the IC50 [8] was 14 ± 3 µM. It also gave an IC50 [9] of 15 ± 3 µM and an IC50 [10] of 14 ± 2 µM.
